Test results: PMC10829792 (Cell Reports Medicine, 2024)

Legend:
U2932 cells = experiment: Cell viability, trypan blue assay; type: cell-based, human; details: U2932 cells treated with only romidepsin (10 nM) or γPNA2-NLS (8 μM)
Raji cells = experiment: Cell viability, trypan blue assay; type: cell-based, human; details: romidepsin with or without γPNA2-NLS, mean, n = 3
U2932 xenograft mice = experiment: Tumor growth and survival study in U2932 xenograft mice; type: in vivo, mouse; details: romidepsin 1 mg/kg i.p. on days 0 and 6, n = 8
In short: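 Mice bearing U2932 tumours of 100–150 mm³ were randomised. Romidepsin 1 mg/kg i.p. on days 0 and 6, and test compound 5 mg/kg on days 1, 4, 7 and 10, alone or combined. Vehicle group included.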

[1] = system: DLBCL patient-derived xenograft (PDX) mice; experiment: Tumor growth in DLBCL PDX mice; type: in vivo, mouse; details: γPNA2-NLS 5 mg/kg, romidepsin 1 mg/kg i.p., n = 5 per group
In short: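 DLBCL PDX fragments were serially implanted, reharvested at ~1500 mm³, and grouped at 100–150 mm³. Dosing followed the U2932 xenograft regimen: romidepsin 1 mg/kg i.p. days 0 and 6; test compound 5 mg/kg days 1, 4, 7 and 10. Body weight and tumour volume were recorded daily. Endpoint was tumour volume 1800–2000 mm³.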

DLBCL PDX tumors = experiment: Histology and immunohistochemistry; type: in vivo, mouse; details: romidepsin study, n = 2 mice per group, n > 4 images
In short: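 DLBCL PDX mice grouped at tumour volume 100–150 mm³. Romidepsin 1 mg/kg i.p. on days 0 and 6; test compound 5 mg/kg on days 1, 4, 7 and 10. Mice euthanized at 1800–2000 mm³.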

γH2AX in HeLa cells = experiment: γH2AX foci assay, immunofluorescence; type: cell-based, human; details: 24 h, γPNA2-NLS 8 μM, bleomycin 50 and 150 μM
In short: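 HeLa cells were seeded at 100,000/well and exposed for 24 h to test compound (8 μM) or bleomycin (50 and 150 μM). Nuclei were stained with NucBlue (25 min, 37°C). Cells were fixed in 4% PFA (10 min, RT), permeabilised with 0.1% Triton X in PBS, and stained with PE-conjugated anti-γH2AX (2 h, 37°C). Read-out was fluorescence microscopy.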

Row | Molecule | viability, day 4, single treatments (U2932 cells) [% viability] | reduction in viability, day 4 (Raji cells) [%] | reduction of tumor growth (U2932 xenograft mice) [fold] | lower tumor volumes / decrease on day 35 [1] [fold] | caspase-3 activation, fold increase (DLBCL PDX tumors) [fold] | γH2AX immunofluorescence staining (γH2AX in HeLa cells)
1 | C/C=C1\NC(=O)[C@H]2CSSCC/C=C/[C@H](CC(=O)N[C@H](C(C)C)C(=O)N2)OC(=O)[C@H](C(C)C)NC1=O [romidepsin] | 50 | 58 | 2 | 1.3 | ~5 | 
2 | bleomycin |  |  |  |  |  | increased γH2AX-positive nuclei
